From ChEMBL document CHEMBL4715736, “Identification of anticancer agents based on the thieno[2,3-b]pyridine and 1H-pyrazole molecular scaffolds” (2016)

Columns and labels:
Format in all cases: functional
[1] = test system: SN12C; assay: Growth inhibition of human SN12C cells assessed as cell growth at 0.01 uM incubated for 48 hrs by sulforhodamine B assay relative to control; settings: read-out: Activity
[2] = test system: U-251; assay: Growth inhibition of human U-251 cells assessed as cell growth at 100 uM incubated for 48 hrs by sulforhodamine B assay relative to control; settings: read-out: Activity
[3] = test system: HCC 2998; assay: Growth inhibition of human HCC 2998 cells assessed as cell growth at 100 uM incubated for 48 hrs by sulforhodamine B assay relative to control; settings: read-out: Activity
Method in brief: (§1)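 NCI Developmental Therapeutics Program NCI60 panel. Compounds that were active in the 10 µM one-dose screen went on to dose–response testing. Growth at each concentration is expressed relative to untreated control (100%). GI50 (concentration giving 50% of maximal inhibition of proliferation) and TGI (concentration giving total growth inhibition) were derived from the curves.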

[4] = test system: MDA-MB-435; assay: Growth inhibition of human MDA-MB-435 cells assessed as cell growth at 0.01 uM incubated for 48 hrs by sulforhodamine B assay relative to control; settings: read-out: Activity
[5] = test system: SK-OV-3; assay: Growth inhibition of human SK-OV-3 cells assessed as cell growth at 0.1 uM incubated for 48 hrs by sulforhodamine B assay relative to control; settings: read-out: Activity
[6] = test system: UO-31; assay: Growth inhibition of human UO-31 cells assessed as cell growth at 0.01 uM incubated for 48 hrs by sulforhodamine B assay relative to control; settings: read-out: Activity
[7] = test system: HCC 2998; assay: Growth inhibition of human HCC 2998 cells assessed as cell growth at 0.1 uM incubated for 48 hrs by sulforhodamine B assay relative to control; settings: read-out: Activity; method in brief: as §1
[8] = test system: HCT-15; assay: Growth inhibition of human HCT-15 cells assessed as cell growth at 0.1 uM incubated for 48 hrs by sulforhodamine B assay relative to control; settings: read-out: Activity
[9] = test system: TK-10; assay: Growth inhibition of human TK-10 cells incubated for 48 hrs by sulforhodamine B assay; settings: for CC50: read-out: LC50 (the source's name)
Method in brief: (§2)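 NCI DTP 60-line human tumour panel. Dose-response curves were run only for ligands active in the initial 10 µM screen. GI50 (concentration giving 50% of maximal inhibition of proliferation) and TGI (concentration giving total growth inhibition) were derived from these curves.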

[10] = test system: Hs-578T; assay: Growth inhibition of human Hs-578T cells assessed as cell growth at 1 uM incubated for 48 hrs by sulforhodamine B assay relative to control; settings: read-out: Activity
[11] = test system: PC-3; assay: Growth inhibition of human PC-3 cells assessed as cell growth at 0.1 uM incubated for 48 hrs by sulforhodamine B assay relative to control; settings: read-out: Activity
[12] = test system: LOX IMVI; assay: Growth inhibition of human LOX IMVI cells assessed as cell growth at 1 uM incubated for 48 hrs by sulforhodamine B assay relative to control; settings: read-out: Activity
[13] = test system: OVCAR-8; assay: Growth inhibition of human OVCAR-8 cells assessed as cell growth at 100 uM incubated for 48 hrs by sulforhodamine B assay relative to control; settings: read-out: Activity
[14] = test system: HCC 2998; assay: Growth inhibition of human HCC 2998 cells assessed as cell growth at 1 uM incubated for 48 hrs by sulforhodamine B assay relative to control; settings: read-out: Activity; method in brief: as §1
[15] = test system: NCI-H226; assay: Growth inhibition of human NCI-H226 cells assessed as cell growth at 0.01 uM incubated for 48 hrs by sulforhodamine B assay relative to control; settings: read-out: Activity
[16] = test system: SK-MEL-28; assay: Growth inhibition of human SK-MEL-28 cells assessed as cell growth at 1 uM incubated for 48 hrs by sulforhodamine B assay relative to control; settings: read-out: Activity
[17] = test system: CAKI-1; assay: Growth inhibition of human CAKI-1 cells assessed as cell growth at 0.01 uM incubated for 48 hrs by sulforhodamine B assay relative to control; settings: read-out: Activity; method in brief: as §1
[18] = test system: SK-OV-3; assay: Growth inhibition of human SK-OV-3 cells incubated for 48 hrs by sulforhodamine B assay; settings: for CC50: read-out: LC50 (the source's name); method in brief: as §2
[19] = test system: KM12; assay: Growth inhibition of human KM12 cells assessed as cell growth at 1 uM incubated for 48 hrs by sulforhodamine B assay relative to control; settings: read-out: Activity
[20] = test system: CCRF-CEM; assay: Growth inhibition of human CCRF-CEM cells incubated for 48 hrs by sulforhodamine B assay; method in brief: as §1
[21] = test system: RPMI-8226; assay: Growth inhibition of human RPMI-8226 cells assessed as cell growth at 1 uM incubated for 48 hrs by sulforhodamine B assay relative to control; settings: read-out: Activity
[22] = test system: SK-MEL-5; assay: Growth inhibition of human SK-MEL-5 cells assessed as cell growth at 1 uM incubated for 48 hrs by sulforhodamine B assay relative to control; settings: read-out: Activity
[23] = test system: MDA-MB-468; assay: Growth inhibition of human MDA-MB-468 cells incubated for 48 hrs by sulforhodamine B assay; settings: for CC50: read-out: LC50 (the source's name)
Method in brief: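 NCI60 panel at the NCI Developmental Therapeutics Program. Only compounds active in the 10 µM screen went to dose-response testing. GI50, the concentration giving 50% of maximal inhibition of proliferation, and TGI, the concentration giving total growth inhibition, were derived from the dose-response curves.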

[24] = test system: SNB-75; assay: Growth inhibition of human SNB-75 cells assessed as cell growth at 100 uM incubated for 48 hrs by sulforhodamine B assay relative to control; settings: read-out: Activity
[25] = test system: RXF 393; assay: Growth inhibition of human RXF 393 cells assessed as cell growth at 0.01 uM incubated for 48 hrs by sulforhodamine B assay relative to control; settings: read-out: Activity
[26] = test system: BT-549; assay: Growth inhibition of human BT-549 cells assessed as cell growth at 0.1 uM incubated for 48 hrs by sulforhodamine B assay relative to control; settings: read-out: Activity
[27] = test system: SN12C; assay: Growth inhibition of human SN12C cells assessed as cell growth at 0.1 uM incubated for 48 hrs by sulforhodamine B assay relative to control; settings: read-out: Activity
[28] = test system: CCRF-CEM; assay: Growth inhibition of human CCRF-CEM cells assessed as cell growth at 0.01 uM incubated for 48 hrs by sulforhodamine B assay relative to control; settings: read-out: Activity; method in brief: as §1
[29] = test system: SR; assay: Growth inhibition of human SR cells assessed as cell growth at 0.1 uM incubated for 48 hrs by sulforhodamine B assay relative to control; settings: read-out: Activity
[30] = test system: MDA-MB-468; assay: Growth inhibition of human MDA-MB-468 cells assessed as cell growth at 0.01 uM incubated for 48 hrs by sulforhodamine B assay relative to control; settings: read-out: Activity
[31] = test system: UACC-62; assay: Growth inhibition of human UACC-62 cells assessed as cell growth at 0.1 uM incubated for 48 hrs by sulforhodamine B assay relative to control; settings: read-out: Activity
[32] = test system: K562; assay: Growth inhibition of human K562 cells assessed as cell growth at 0.01 uM incubated for 48 hrs by sulforhodamine B assay relative to control; settings: read-out: Activity
[33] = test system: HCC 2998; assay: Growth inhibition of human HCC 2998 cells assessed as cell growth at 0.01 uM incubated for 48 hrs by sulforhodamine B assay relative to control; settings: read-out: Activity; method in brief: as §1
[34] = test system: SK-MEL-2; assay: Growth inhibition of human SK-MEL-2 cells assessed as cell growth at 0.1 uM incubated for 48 hrs by sulforhodamine B assay relative to control; settings: read-out: Activity
[35] = test system: KM12; assay: Growth inhibition of human KM12 cells assessed as cell growth at 0.01 uM incubated for 48 hrs by sulforhodamine B assay relative to control; settings: read-out: Activity

SMILES: Nc1c(C(=O)Nc2ccccc2)sc2nc3c(cc12)CN(Cc1ccccc1)CC3
- growth at 0.01 µM [1]: 94%
- growth at 100 µM [2]: 12%
- growth at 100 µM [3]: 47%
- growth at 0.01 µM [4]: 93%
- growth at 0.1 µM [5]: 93%
- growth at 0.01 µM [6]: 80%
- growth at 0.1 µM [7]: 97%
- growth at 0.1 µM [8]: 97%
- GI50 [9]: 4.09 µM
- TGI [9]: 54.7 µM
- CC50 [9]: > 100 µM
- growth at 1 µM [10]: 78%
- growth at 0.1 µM [11]: 91%
- growth at 1 µM [12]: 98%
- growth at 100 µM [13]: 18%
- growth at 1 µM [14]: 105%
- growth at 0.01 µM [15]: 98%
- growth at 1 µM [16]: 94%
- growth at 0.01 µM [17]: 93%
- GI50 [18]: 3.53 µM
- TGI [18]: > 100 µM
- CC50 [18]: > 100 µM
- growth at 1 µM [19]: 88%
- GI50 [20]: 50.3 µM
- LC50 [20]: > 100 µM
- TGI [20]: > 100 µM
- growth at 1 µM [21]: 93%
- growth at 1 µM [22]: 95%
- GI50 [23]: 17 µM
- TGI [23]: > 100 µM
- CC50 [23]: > 100 µM
- growth at 100 µM [24]: -49%
- growth at 0.01 µM [25]: 96%
- growth at 0.1 µM [26]: 89%
- growth at 0.1 µM [27]: 94%
- growth at 0.01 µM [28]: 96%
- growth at 0.1 µM [29]: 91%
- growth at 0.01 µM [30]: 96%
- growth at 0.1 µM [31]: 92%
- growth at 0.01 µM [32]: 98%
- growth at 0.01 µM [33]: 90%
- growth at 0.1 µM [34]: 95%
- growth at 0.01 µM [35]: 100%

SMILES: CN1CCc2nc3sc(C(N)=O)c(N)c3c(-c3cccs3)c2C1
- growth at 0.01 µM [1]: 98%
- growth at 100 µM [2]: 7%
- growth at 100 µM [3]: -29%
- growth at 0.01 µM [4]: 95%
- growth at 0.1 µM [5]: 92%
- growth at 0.01 µM [6]: 97%
- growth at 0.1 µM [7]: 99%
- growth at 0.1 µM [8]: 106%
- GI50 [9]: 3.32 µM
- TGI [9]: 13.1 µM
- CC50 [9]: > 100 µM
- growth at 1 µM [10]: 91%
- growth at 0.1 µM [11]: 110%
- growth at 1 µM [12]: 56%
- growth at 100 µM [13]: 5%
- growth at 1 µM [14]: 94%
- growth at 0.01 µM [15]: 93%
- growth at 1 µM [16]: 95%
- growth at 0.01 µM [17]: 95%
- GI50 [18]: 3.35 µM
- TGI [18]: > 100 µM
- CC50 [18]: > 100 µM
- growth at 1 µM [19]: 82%
- GI50 [20]: 3.77 µM
- LC50 [20]: > 100 µM
- TGI [20]: > 100 µM
- growth at 1 µM [21]: 119%
- growth at 1 µM [22]: 64%
- GI50 [23]: 1.75 µM
- TGI [23]: 4.86 µM
- CC50 [23]: 41.7 µM
- growth at 100 µM [24]: -40%
- growth at 0.01 µM [25]: 97%
- growth at 0.1 µM [26]: 114%
- growth at 0.1 µM [27]: 93%
- growth at 0.01 µM [28]: 103%
- growth at 0.1 µM [29]: 96%
- growth at 0.01 µM [30]: 86%
- growth at 0.1 µM [31]: 105%
- growth at 0.01 µM [32]: 96%
- growth at 0.01 µM [33]: 94%
- growth at 0.1 µM [34]: 114%
- growth at 0.01 µM [35]: 103%

SMILES: Cc1cccc(NC(=O)c2sc3nc4c(cc3c2N)C(=O)CCC4)c1
- growth at 0.01 µM [1]: 95%
- growth at 100 µM [2]: -43%
- growth at 100 µM [3]: -23%
- growth at 0.01 µM [4]: 87%
- growth at 0.1 µM [5]: 73%
- growth at 0.01 µM [6]: 88%
- growth at 0.1 µM [7]: 80%
- growth at 0.1 µM [8]: 48%
- GI50 [9]: > 100 µM
- TGI [9]: ≥ 100 µM
- CC50 [9]: > 100 µM
- growth at 1 µM [10]: 11%
- growth at 0.1 µM [11]: 80%
- growth at 1 µM [12]: 47%
- growth at 100 µM [13]: -30%
- growth at 1 µM [14]: 28%
- growth at 0.01 µM [15]: 95%
- growth at 1 µM [16]: 47%
- growth at 0.01 µM [17]: 89%
- GI50 [18]: 0.251 µM
- TGI [18]: > 100 µM
- CC50 [18]: > 100 µM
- growth at 1 µM [19]: 19%
- LC50 [20]: > 100 µM
- TGI [20]: > 100 µM
- growth at 1 µM [21]: 36%
- growth at 1 µM [22]: 16%
- GI50 [23]: 0.143 µM
- CC50 [23]: > 100 µM
- growth at 100 µM [24]: 1%
- growth at 0.01 µM [25]: 97%
- growth at 0.1 µM [26]: 74%
- growth at 0.1 µM [27]: 87%
- growth at 0.01 µM [28]: 96%
- growth at 0.01 µM [30]: 93%
- growth at 0.1 µM [31]: 72%
- growth at 0.01 µM [32]: 97%
- growth at 0.01 µM [33]: 97%
- growth at 0.1 µM [34]: 70%
- growth at 0.01 µM [35]: 95%
